PTK2B oligo ant = antagonists of human Pyk2 oligomerization | Q14289 | Q293 cells, Pyk2 FERM NanoBiT luminescence; stronger effect = lower value | 0.83% of 99,000 active | z-score (the deposit names both 25 µM and 10 µM);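 active = Z-score of -3 or lower, scaled per plate to the spread of control and sample wells; inactive = z-score above -3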;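 also: negative z-score means lost luminescence so less FERM oligomerization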
PostGolgi yeast = growth inhibition of a yeast mutant, post-Golgi transport screen; 0.9% of 98,000 active; AID 739; inhibition, % at 10 µM; post-Golgi transport phenotypic cell assay;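 also: yeast cells grown in 1536-well plates; yeast grown about 18 h at 30C before absorbance read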
Ecoli tolC = growth inhibitors of E. coli BW25113 tolC mutant. OD615. growth inhibition, % at 10 µM (by protocol). 2.2% of 65,000 active. AID 573;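 active = growth inhibition at or above a cutoff equal to the mean over every tested compound plus 3 SD, cut at about 60% in these data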;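 also: growth measured after 20 h incubation at 37 °C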
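Test system: tolC-deleted E. coli BW25113; medium: LB with kanamycin 50 µg/mL; compound: single-point testing at 10 µM; incubation: 20 h compound exposure of bacteria at 37 °C; signal: OD at 615 nm; evaluation: growth inhibition in percent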
PostGolgi ctrl = yeast control strain growth, post-Golgi counter-screen. 5% of 98,000 active. AID 738. inhibition, % at 10 µM. efflux-deficient yeast background strain, growth absorbance A615, 16 h
Cav3 T inh = blocks human Cav3.2 T-type calcium channel. Cav3.2-expressing cells, Fluo-4 calcium fluorescence FDSS; stronger effect = lower value. O95180. 4% of 100,000 active. B-score at 10 µM;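 active = single-dose well whose peak fluorescence ratio is a statistical outlier from its plate by either plate-standardised score or position-corrected B-score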
E coli WT exp = blocks growth of wild type E. coli BW25113; OD600 absorbance; growth inhibition, % at 100 µM; 0.15% of 98,000 active; AID 710;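 active = growth inhibition above about 50% at one test dose, limit read from the data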;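 also: growth measured after 20 h incubation at 37 °C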
* hit, by the source's call; · = not tested or not shown. Shown are actives, neighbours in structure and some others; about 8.7% of the full set was active somewhere. Rule as the data show it, unless noted: active = inhibition above about 30%; inactive = the rest.

SMILES	PTK2B oligo ant	PostGolgi yeast	Ecoli tolC	PostGolgi ctrl	Cav3 T inh	E coli WT exp
c1cc(-c2nc3cc(Oc4ccc5oc(-c6ccncc6)nc5c4)ccc3o2)ccn1	·	·	-7	·	·	·
CS(=O)(=O)c1ccc(CNC(=O)C2(C(F)(F)F)C/C(=C\Cc3ccccc3)CCCO2)cc1 (stereo not drawn)	·	·	·	·	-2.1	·
CCN(CC)C(=O)COC(=O)c1cc(-c2ccc(OC)cc2)nc2ccccc12	-1.9	1	·	40*	-3.2	-26
COc1nnc(-c2ccc(N3CCCCC3)c(NC(C)=O)c2)c2ccccc12	-1.1	-1	·	11	1.1	9
Cc1noc(C)c1C(=O)NCCCN1CCCC1=O	-0.48	1	-17	-8	-0.69	1
CCN(CC)CCCNC(=O)C1c2ccccc2C(=O)N(C)C1c1ccc(OC)cc1 (stereo not drawn)	-0.31	-11	-20	6	-0.088	-2
Cc1[nH]c(-c2ccc3c(c2)OCO3)nc1C(=O)O	·	-2	·	31*	-0.39	-14
COc1ccc(C(=O)CN2C(=O)c3ccccc3C2=O)c(OC)c1C	-0.59	-2	34	-1	-5.2*	-5
CC(C)OC(=O)c1c(NS(=O)(=O)c2ccccc2)sc2c1CCCC2	-0.49	·	·	·	-8*	·
CC1CCCCN1c1nnc(NC(=O)c2cc(-c3ccc(Br)cc3)on2)s1 (stereo not drawn)	·	3	·	46*	-4.2	-15
Cc1ccc(-c2cc(C(F)F)nc(NCc3cccnc3)n2)cc1	-3.6*	1	31	44*	-4.4*	3
Fc1ccc(-c2nnc(CN3CCC(c4nc5ccccc5s4)CC3)o2)cc1	0.26	16	-1	38*	-0.34	-1
O=C(c1cn(-c2ccccc2)nc1-c1cccs1)N1CCN(c2ccc(F)cc2)CC1	-0.52	-6	·	48*	·	-9
CCNC(=O)OCC(CC)NC(=O)OCC(C)C (stereo not drawn)	-0.01	-3	·	9	0.67	-1
Cc1ccc(CN2CCSc3ccc(C(=O)N4CCN(c5ncccn5)CC4)cc32)cc1	-0.1	2	68*	64*	-2.5	-12
CC(C)(C)n1nnnc1C(c1cccnc1)N(Cc1ccccc1)Cc1cccs1 (stereo not drawn)	-3.6*	-3	·	21	-3.9	-23
CCOC(=O)c1c(-c2ccc(C)cc2)csc1NC(=O)C1CC=CCC1C(=O)O (stereo not drawn)	0.67	-12	·	3	·	-5
CNC(=O)c1sc(N2N=C3/C(=C/c4ccccc4)CCCC3C2c2ccccc2)nc1C (stereo not drawn)	-1.3	1	·	22	-4.4*	-9
O=S(=O)(Nc1ncnc2sc3c(c12)CCC3)c1ccc(Cl)s1	-1.9	3	63*	21	-2.9	-2
Cc1ccc(OCCN2CCN(c3ncnc4sc(C)c(C)c34)CC2)cc1	-0.24	0	·	20	-3.6*	2
COc1ccccc1/C=N/n1c(C)nnc1-n1nc(C)cc1C	0.28	-4	·	0	-0.03	-6
Clc1ccc2[nH]cc(-c3nnnn3-c3ccc4ccccc4c3)c2c1	-3.2*	-11	·	2	0.078	-4
CCn1c(SCC(=O)Nc2cccc(C)c2)nc2c(c1=O)SC(C)C2 (stereo not drawn)	·	0	5	10	0.022	5
O=C(CSc1ncn[nH]1)Nc1ccccc1Sc1ccccc1	0.69	1	·	-3	0.48	-1
Cc1cc(C)c(Cc2c(C)nc3c(C(=O)NCc4ccco4)cnn3c2C)c(C)c1	0.11	12	·	44*	-0.079	-7
SMILES	PTK2B oligo ant	PostGolgi yeast	Ecoli tolC	PostGolgi ctrl	Cav3 T inh	E coli WT exp
S=c1[nH]nc(Cc2sc(-c3ccccc3)nc2-c2ccccc2)o1	-0.8	9	·	0	·	0
O/C(=C\Sc1nnc(Cc2ccccc2)o1)c1ccc(Br)cc1	0.16	-2	-3	14	-3.6	-11
CCOc1cccc2cc(C(=O)N3CCc4ccccc43)c(=O)oc12	0.11	3	-6	2	0.86	0
FC(F)(F)c1cc(C(F)(F)F)c2ccc(N3CCN(c4ncccn4)CC3)nc2n1	0.35	3	·	1	0.037	-1
Cc1c(Cl)cccc1Nc1nc(N)nc(CN2CCc3ccccc3C2)n1	-0.34	0	·	12	-4*	4
O=Nc1c(O)n(Cc2ccc(Cl)c(Cl)c2)c2ccccc12	-2.7	22	·	59*	-2.3	10
COC(=O)c1ccc(C(=O)OC)c(NC(=O)COC(=O)C2CCC(C(C)(C)C)CC2)c1 (stereo not drawn)	-0.18	22	·	1	-4.8*	-4
C=C(C)c1cccc(C(C)(C)NC(=O)N2CCN(C/C=C/c3ccccc3)CC2)c1	0.38	2	·	6	-3.4	8
C=CCOC(=O)C1=C(C)NC(SCC)=C(C#N)C1c1ccc(Cl)cc1 (stereo not drawn)	-3.2*	6	·	55*	-7.5*	2
O=C(NC1CCCCC1)C1CC=CCC1C(=O)OCC(Cl)=C(Cl)Cl (stereo not drawn)	-0.65	-8	·	21	-7.5*	5
O=C(CCNS(=O)(=O)c1ccc(Br)s1)Nc1ccc(Cl)cc1	-1.3	-4	·	19	-1.8	-1
COC(=O)c1ccccc1NC(=S)NC(NC(=O)c1ccccc1[N+](=O)[O-])C(Cl)(Cl)Cl (stereo not drawn)	-0.43	2	·	4	-8.5*	1
O=c1c2cnn(-c3ccccc3)c2ncn1Cc1ccco1	0.07	1	·	0	-0.07	0
Cc1n[nH]c(=O)nc1Nc1ccc(O)cc1	0.81	8	·	2	0.58	0
CCOc1ccc(OCC)c(NC(=O)CN2CCN(c3cccc(C)c3C)CC2)c1	-0.06	8	-16	16	-0.68	-18
Cc1sc2ncnc(N3CCCCC3)c2c1C	0.73	1	·	9	-1.9	8
CCc1cc2cc(C(=O)N3CCN(Cc4ccccc4)CC3)sc2s1	-0.15	18	98*	35*	-4.8*	-7
OC(COc1ccc(Cl)c2ccccc12)CN1CCN(c2ccccn2)CC1 (stereo not drawn)	-0.64	-2	100*	34*	-0.022	-6
O=C(/C=C/c1ccc(Cl)cc1)c1cccnc1	-1.2	39*	·	16	·	20
CC(=O)Nc1nnc(SCC(=O)NCCOc2ccccc2)s1	0.72	5	-9	51*	0.061	-2
COc1cccc(N=Nc2c(N)[nH]n3c(=O)cc(-c4ccccc4)nc23)c1	-3.6*	-10	·	6	·	-21
Cc1sc2c(c1C)CN(Cc1ccco1)CN2C(=O)c1ccccc1	·	·	14	·	·	·
COc1ccc(NS(=O)(=O)c2c(C)cc(C)cc2C)cc1	-0.65	-3	·	21	-6.1*	-8
COCCNC(=O)c1ccc(-n2c(SCc3cc(F)ccc3F)nc3ccccc3c2=O)cc1	0.47	·	·	·	·	·
N#CC(C#N)=C/C(C#N)=C(/N)N1CCN(c2ccc(Cl)cc2)CC1	-0.29	47*	·	31*	0.38	-6
Fc1cccc(F)c1CSc1nc2ccccc2[nH]1	-0.42	4	·	13	-0.0034	14

Screening results from PubChem.
